The source of these data is ChEMBL document CHEMBL1145251, “Synthesis of thiosemicarbazone and 4-thiazolidinone derivatives and their in vitro anti-Toxoplasma gondii activity” (Bioorg Med Chem Lett, 2005).

Assay [1] has as its system Vero. Briefly: Compound tested on vero cells infected with Toxoplasma gondii after 24 h. Format: functional, cell-based. The conditions noted are these: Chlorocebus sabaeus. The essentials: (§1)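 Infected Vero cultures (tachyzoites, 1:10, 24 h at 37 °C beforehand) were exposed 24 h to compound over 0.01–30 mM, as a dilution series (0.1, 1, 10, 20, 30 mM) in triplicate per assay. Trypan blue exclusion was the read-out, and IC50 (mean ± SD) came from non-linear regression.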

In assay [2] the test system is Toxoplasma gondii. As to the kind of experiment: Compound tested on intracellular parasites Toxoplasma gondii in vero cells after 24 h. Format: functional, organism-based. The gist of the method: as §1
In assay [3] the test system is Vero. As to the kind of experiment: Compound tested for percent reduction of vero cells infected with Toxoplasma gondii after 24 hr at 37 degree Centigrade (Untreated=81). Format: functional, Chlorocebus sabaeus.
Assay [4] relates to Toxoplasma gondii. Briefly: Mean number of intracellular parasites in vero cells was determined after treatment with compound (Untreated=783). In kind it is functional.
In assay [5] the test system is Vero. Briefly: Compound tested for percent reduction of vero cells infected with Toxoplasma gondii after 24 h at 37 degree Celsius (Untreated=76). Format: functional, Chlorocebus sabaeus.
Assay [6] has as its system Toxoplasma gondii. Briefly: Mean number of intracellular parasites in vero cells was determined after treatment with compound (Untreated=768). Format: functional.
The test system of assay [7] is Vero. As to the kind of experiment: Compound tested for percent reduction of vero cells infected with Toxoplasma gondii after 24 hr at 37 degree Centigrade (Untreated=72). In kind it is functional, Chlorocebus sabaeus.
Assay [8] deals with Toxoplasma gondii. Briefly: Mean number of intracellular parasites in vero cells was determined after treatment with compound (Untreated=786). Format: functional.
Assay [9] relates to Toxoplasma gondii. Briefly: Mean number of intracellular parasites in vero cells was determined after treatment with compound (Untreated=642). In kind it is functional.
The test system of assay [10] is Vero. As to the kind of experiment: Compound tested for percent of vero cells infected with Toxoplasma gondii after 24 hr at 37 degree Centigrade (Untreated=84).
Assay [11] relates to Vero. As to the kind of experiment: Compound tested for percent reduction of vero cells infected with Toxoplasma gondii after 24 h at 37 degree Celsius (Untreated=65). In kind it is functional, Chlorocebus sabaeus.
For assay [12], the system named is Toxoplasma gondii. Briefly: Mean number of intracellular parasites in vero cells was determined after treatment with compound (Untreated=698). In kind it is functional.
The test system of assay [13] is Vero. Briefly: Compound tested for percent reduction of vero cells infected with Toxoplasma gondii after 24 h at 37 degree Celsius (Untreated=86). In kind it is functional, Chlorocebus sabaeus.
In assay [14] the test system is Toxoplasma gondii. Briefly: Mean number of intracellular parasites in vero cells was determined after treatment with compound (Untreated=663). In kind it is functional.
In assay [15] the test system is Vero. Briefly: Compound tested for percent reduction of vero cells infected with Toxoplasma gondii after 24 hr at 37 degree Centigrade (Untreated=85). In kind it is functional, Chlorocebus sabaeus.
The test system of assay [16] is Toxoplasma gondii. As to the kind of experiment: Mean number of intracellular parasites in vero cells was determined after treatment with compound (Untreated=732). Format: functional.
Assay [17] has as its system Toxoplasma gondii. As to the kind of experiment: Mean number of intracellular parasites in vero cells was determined after treatment with compound (Untreated=442). Format: functional.
The test system of assay [18] is Vero. As to the kind of experiment: Compound tested for percent reduction of vero cells infected with Toxoplasma gondii after 24 hr at 37 degree Centigrade (Untreated=80). In kind it is functional, Chlorocebus sabaeus.
The test system of assay [19] is Toxoplasma gondii. Briefly: Mean number of intracellular parasites in vero cells was determined after treatment with compound (Untreated=840). Format: functional.
In assay [20] the test system is Toxoplasma gondii. As to the kind of experiment: Mean number of intracellular parasites in vero cells was determined after treatment with compound (Untreated=888). In kind it is functional.
In assay [21] the test system is Vero. As to the kind of experiment: Compound tested for percent reduction of vero cells infected with Toxoplasma gondii after 24 h at 37 degree Centigrade (Untreated=89). Format: functional, Chlorocebus sabaeus.
Assay [22] relates to Toxoplasma gondii. Briefly: Mean number of intracellular parasites in vero cells was determined after treatment with compound (Untreated=683). Format: functional.
Assay [23] has as its system Vero. As to the kind of experiment: Compound tested for percent reduction of vero cells infected with Toxoplasma gondii after 24 h at 37 degree Celsius (Untreated=87). In kind it is functional, Chlorocebus sabaeus.
The subject of assay [24] is Toxoplasma gondii. Briefly: Mean number of intracellular parasites in vero cells was determined after treatment with compound (Untreated=726). In kind it is functional.
The nature of assay [25]: Mean number of intracellular parasites in vero cells was determined after treatment with compound (Untreated=852). In kind it is functional, Toxoplasma gondii.
In assay [26] the test system is Toxoplasma gondii. Briefly: Mean number of intracellular parasites in vero cells was determined after treatment with compound (Untreated=627). In kind it is functional.
In assay [27] the test system is Vero. As to the kind of experiment: Compound tested for percent reduction of vero cells infected with Toxoplasma gondii after 24 h at 37 degree Centigrade (Untreated=83). In kind it is functional, Chlorocebus sabaeus.
Assay [28] has as its system Toxoplasma gondii. As to the kind of experiment: Mean number of intracellular parasites in vero cells was determined after treatment with compound (Untreated=687). Format: functional.
The test system of assay [29] is Toxoplasma gondii. As to the kind of experiment: Mean number of intracellular parasites in vero cells was determined after treatment with compound (Untreated=628). In kind it is functional.
Assay [30] concerns Toxoplasma gondii. Briefly: Mean number of intracellular parasites in vero cells was determined after treatment with compound (Untreated=913). In kind it is functional.

Turning to `C/N=C(/S)N/N=C/c1ccccc1[N+](=O)[O-]`, the IC50 is 2000 µM with Vero [1] and 500 µM in the assay on Toxoplasma gondii [2]. The same compound had a Reduction in the assay with Vero [3] of 9%. Besides, the “Mean number of parasites” value in the assay with Toxoplasma gondii [4] was determined as 2.

Turning to `N/C(S)=N/N=C/c1cccc([N+](=O)[O-])c1`, the half-maximal inhibitory concentration (IC50) with Vero [1] worked out at 2000 µM; in the assay with Toxoplasma gondii [2], 100 µM. In the assay with Vero [5], this compound came in with a Reduction of 4%. For the same compound, the “Mean number of parasites” value in the assay on Toxoplasma gondii [6] is given as 3.

With `O=C(O)CC1S/C(=N\N=C\c2cccc([N+](=O)[O-])c2)N(c2ccccc2)C1=O` (centres undefined), in the assay on Vero [7], the Reduction was found to be 13%. Besides, the “Mean number of parasites” value in the assay with Toxoplasma gondii [8] was found to be 2.

Turning to `O=[N+]([O-])c1ccccc1/C=N/N=C(\S)Nc1ccccc1`, the figures for the IC50 with Vero [1] and in the assay with Toxoplasma gondii [2] were 1000 µM and 500 µM, respectively. In addition, in the assay on Toxoplasma gondii [9], the “Mean number of parasites” value turned out to be 3. In the assay on Vero [10], this compound came in with an Infected cells of 7%.

With `N/C(S)=N/N=C/c1ccc([N+](=O)[O-])cc1`, the concentration for half-maximal inhibition (IC50) turned out to be 1500 µM in the assay with Vero [1] and 500 µM in the assay on Toxoplasma gondii [2]. The Reduction in the assay on Vero [11] is 5%. Further, the “Mean number of parasites” value in the assay on Toxoplasma gondii [12] amounted to 4.

As to `CCN1C(=O)C(CC(=O)O)S/C1=N\N=C\c1ccccc1[N+](=O)[O-]` (centres undefined), the Reduction in the assay with Vero [13] was determined as 14%. In addition, in the assay on Toxoplasma gondii [14], the “Mean number of parasites” value is on record as 3.

As to `CCN1C(=O)C(CC(=O)O)S/C1=N\N=C\c1cccc([N+](=O)[O-])c1` (centres undefined), the Reduction with Vero [15] was 19%. Besides, the “Mean number of parasites” value with Toxoplasma gondii [16] came to 3.

Turning to `O=[N+]([O-])c1cccc(/C=N/N=C(\S)Nc2ccccc2)c1`, the half-inhibitory concentration (IC50) in the assay on Vero [1] came to 1000 µM; with Toxoplasma gondii [2] it was 80 µM. This compound yielded a Reduction in the assay with Vero [11] of 7%. For the same compound, the “Mean number of parasites” value with Toxoplasma gondii [17] amounted to 11.

Consider `O=C(O)CC1SC(N/N=C/c2cccc([N+](=O)[O-])c2)=NC1=O` (centres undefined), for which the IC50 in the assay on Vero [1] was found to be 2000 µM; in the assay on Toxoplasma gondii [2], 500 µM. The Reduction in the assay on Vero [18] was found to be 15%. For the same compound, the “Mean number of parasites” value in the assay on Toxoplasma gondii [19] was 4.

Turning to `CN1C(=O)C(CC(=O)O)S/C1=N\N=C\c1ccccc1[N+](=O)[O-]` (centres undefined), the half-inhibitory concentration (IC50) came out at 2000 µM in the assay with Vero [1] and 500 µM in the assay with Toxoplasma gondii [2]. Further, in the assay with Toxoplasma gondii [20], the “Mean number of parasites” value is listed as 3. The same compound showed an Infected cells with Vero [10] of 15%.

Regarding `C/N=C(/S)N/N=C/c1ccc([N+](=O)[O-])cc1`, the IC50 stood at 10000 µM in the assay with Vero [1] and 3000 µM in the assay with Toxoplasma gondii [2]. This compound also came in with a Reduction in the assay with Vero [21] of 12%. In the assay on Toxoplasma gondii [22], the “Mean number of parasites” value turned out to be 72.

Consider `C/N=C(/S)N/N=C/c1cccc([N+](=O)[O-])c1`, for which the IC50 came out at 1500 µM with Vero [1] and 500 µM in the assay on Toxoplasma gondii [2]. Besides, in the assay with Toxoplasma gondii [9], the “Mean number of parasites” value amounted to 1. Moreover, the Infected cells in the assay on Vero [10] was 9%.

On to `CC/N=C(/S)N/N=C/c1ccccc1[N+](=O)[O-]`, for which the IC50 in the assay with Vero [1] was found to be 2000 µM; with Toxoplasma gondii [2] it was 500 µM. Also, in the assay on Vero [3], the Reduction is listed as 8%. Further, the “Mean number of parasites” value with Toxoplasma gondii [4] is reported as 1.

The compound `CN1C(=O)C(CC(=O)O)S/C1=N\N=C\c1ccc([N+](=O)[O-])cc1` (centres undefined) gave a Reduction with Vero [23] of 13%. Moreover, the “Mean number of parasites” value in the assay with Toxoplasma gondii [24] was found to be 2.

In the case of `CC/N=C(/S)N/N=C/c1ccc([N+](=O)[O-])cc1`, the IC50 in the assay with Vero [1] came to 2500 µM; in the assay on Toxoplasma gondii [2] it was 500 µM. Also, the Reduction in the assay on Vero [13] came out at 17%. Besides, the “Mean number of parasites” value in [25] is on record as 9.

Take `CCN1C(=O)C(CC(=O)O)S/C1=N\N=C\c1ccc([N+](=O)[O-])cc1` (centres undefined): the 50% inhibitory concentration (IC50) was found to be 2000 µM in the assay on Vero [1] and 500 µM in the assay on Toxoplasma gondii [2]. In the assay on Vero [18], this compound showed a Reduction of 7%. For the same compound, in the assay on Toxoplasma gondii [26], the “Mean number of parasites” value is on record as 2.

For the compound `O=C(O)CC1SC(N/N=C/c2ccc([N+](=O)[O-])cc2)=NC1=O` (centres undefined), the 50% inhibitory concentration (IC50) with Vero [1] was 2500 µM; in the assay with Toxoplasma gondii [2], 500 µM. Moreover, in the assay on Vero [15], the Reduction is 16%. The “Mean number of parasites” value in the assay on Toxoplasma gondii [16] is reported as 4.

`O=C(O)CC1S/C(=N\N=C\c2ccccc2[N+](=O)[O-])N(c2ccccc2)C1=O` (centres undefined) returned a Reduction with Vero [27] of 8%. Moreover, the “Mean number of parasites” value in the assay with Toxoplasma gondii [28] was found to be 2.

Consider `CN1C(=O)C(CC(=O)O)S/C1=N\N=C\c1cccc([N+](=O)[O-])c1` (centres undefined), for which the Reduction in the assay with Vero [15] stood at 11%. Also, in the assay with Toxoplasma gondii [29], the “Mean number of parasites” value is 2.

Regarding `CC/N=C(/S)N/N=C/c1cccc([N+](=O)[O-])c1`, the results for the IC50 with Vero [1] and with Toxoplasma gondii [2] were 1000 µM and 80 µM, respectively. Also, in the assay with Vero [5], the Reduction was found to be 7%. For the same compound, the “Mean number of parasites” value with Toxoplasma gondii [6] is reported as 5.

Turning to `NC(=O)NO` [HYDROXYUREA], the IC50 in the assay with Vero [1] and in the assay on Toxoplasma gondii [2] was 100 µM throughout. Also, in the assay with Vero [18], the Reduction is reported as 26%. Moreover, the “Mean number of parasites” value in the assay on Toxoplasma gondii [30] is 186.

For the compound `Nc1ccc(S(=O)(=O)Nc2ncccn2)cc1` [SULFADIAZINE], the values for the IC50 in the assay on Vero [1] and with Toxoplasma gondii [2] were 90 µM and 100 µM, respectively.

The IC50 is the concentration needed to halve the response being measured. High values mean weaker potency in that assay, low ones greater potency in that assay.
